Results reported in ChEMBL document CHEMBL1134751, “Design and synthesis of ether analogues as potent and selective M2 muscarinic receptor antagonists” (Bioorg Med Chem Lett, 2001).

Columns and labels:
[1] = target: Muscarinic acetylcholine receptors; M1 & M2 (Homo sapiens) (UniProt P11229+P08172); test: Ratio of binding affinity against Muscarinic acetylcholine receptor M1 to that of Muscarinic acetylcholine receptor M2; format: protein assay
[2] = target: T1, Muscarinic acetylcholine receptor M2 (Homo sapiens) (UniProt P08172); test: Ratio of binding affinity against Muscarinic acetylcholine receptor M4 to that of Muscarinic acetylcholine receptor M2
T1 sequence (whole entry): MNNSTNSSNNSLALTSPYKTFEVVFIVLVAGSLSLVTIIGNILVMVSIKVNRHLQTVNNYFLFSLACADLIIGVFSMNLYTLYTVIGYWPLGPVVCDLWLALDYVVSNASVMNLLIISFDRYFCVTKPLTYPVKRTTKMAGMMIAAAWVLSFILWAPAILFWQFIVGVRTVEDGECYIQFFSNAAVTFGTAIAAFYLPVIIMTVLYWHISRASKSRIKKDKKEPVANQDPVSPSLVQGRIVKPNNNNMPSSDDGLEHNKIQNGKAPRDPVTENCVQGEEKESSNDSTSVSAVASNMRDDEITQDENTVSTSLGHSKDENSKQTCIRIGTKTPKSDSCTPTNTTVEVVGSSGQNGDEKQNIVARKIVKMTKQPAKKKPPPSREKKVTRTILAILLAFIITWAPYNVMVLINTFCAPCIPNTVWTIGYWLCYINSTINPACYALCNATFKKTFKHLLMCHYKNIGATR

[3] = target: Muscarinic acetylcholine receptors; M2 & M3 (Homo sapiens) (UniProt P20309+P08172); test: Ratio of binding affinity against Muscarinic acetylcholine receptor M3 to that of Muscarinic acetylcholine receptor M2; format: protein assay
[4] = target: T1, Muscarinic acetylcholine receptor M2 (Homo sapiens); test: Ratio of binding affinity against Muscarinic acetylcholine receptor M5 to that of Muscarinic acetylcholine receptor M2
[5] = target: T2, Muscarinic acetylcholine receptor M2 (Homo sapiens, UniProt P08172); test: Binding affinity towards Muscarinic acetylcholine receptor M2 stably expressed in CHO-K1 cells using [3H]-QNB as radioligand; format: cell-based
T2 sequence (P08172 whole entry): T1 sequence (whole entry)
How it was run: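 Competition binding on membranes of clonal cells expressing receptor at 1–9 pmol/mg protein. Incubated with 180 pM [3H]QNB in 10 mM potassium phosphate pH 7.4 plus 1% DMSO and 0.4% methylcellulose for 120 min at rt to equilibrium. Non-specific binding defined with 0.5 mM atropine, protein set for 700–1500 cpm specific binding, then filtration separation. QNB Kd from saturation with 5–2500 pM [3H]QNB.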

Chain of Muscarinic acetylcholine receptors; M1 & M2 (Homo sapiens) (P11229 whole entry, looked up, one chain of several): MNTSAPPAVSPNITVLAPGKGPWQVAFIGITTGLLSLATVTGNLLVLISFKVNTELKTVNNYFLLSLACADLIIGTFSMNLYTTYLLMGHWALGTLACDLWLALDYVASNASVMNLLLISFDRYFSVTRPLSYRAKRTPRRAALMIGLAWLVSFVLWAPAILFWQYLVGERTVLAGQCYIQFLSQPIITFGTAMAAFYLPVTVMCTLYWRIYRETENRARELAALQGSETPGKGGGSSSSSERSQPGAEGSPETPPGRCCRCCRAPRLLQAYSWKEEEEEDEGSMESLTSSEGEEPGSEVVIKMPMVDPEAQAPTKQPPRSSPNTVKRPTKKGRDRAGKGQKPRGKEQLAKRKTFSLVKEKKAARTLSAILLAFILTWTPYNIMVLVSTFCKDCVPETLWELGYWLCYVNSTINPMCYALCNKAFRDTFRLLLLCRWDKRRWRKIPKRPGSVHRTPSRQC

Ratio [1] | Ratio [2] | Ratio [3] | Ratio [4] | Ki [5] | SMILES
18 | 6 | 6 | 15 | 1.6 nM | O=C(c1ccccc1)N1CCC(N2CCC(Oc3ccc(S(=O)(=O)c4ccc5c(c4)OCO5)cc3)CC2)CC1
234 | 23 | 109 | 196 | 0.2 nM | Cc1ccsc1C(=O)N1CCC(N2CCC(Oc3ccc(S(=O)(=O)c4ccc5c(c4)OCO5)cc3)CC2)CC1
– | – | – | – | 139 nM | CCCS(=O)(=O)N1CCC(N2CCC(Oc3ccc(S(=O)(=O)c4ccc(OC)cc4)cc3)CC2)CC1
155 | 31 | 132 | 56 | 0.4 nM | Cc1cccc(C(=O)N2CCC(N3CCC(Oc4ccc(S(=O)(=O)c5ccc6c(c5)OCO6)cc4)CC3)CC2)c1C
9 | 2 | 10 | 4 | 12 nM | O=C(c1cccc2cccnc12)N1CCC(N2CCC(Oc3ccc(S(=O)(=O)c4ccc5c(c4)OCO5)cc3)CC2)CC1
4 | – | – | – | 6 nM | CCOC(=O)N1CCC(N2CCC(Oc3ccc(S(=O)(=O)c4ccc5c(c4)OCO5)cc3)CC2)CC1
10 | 2 | 2 | 16 | 14 nM | CC(C)S(=O)(=O)N1CCC(N2CCC(Oc3ccc(S(=O)(=O)c4ccc5c(c4)OCO5)cc3)CC2)CC1
49 | 12 | 122 | 46 | 2 nM | CCS(=O)(=O)N1CCC(N2CCC(Oc3ccc(S(=O)(=O)c4ccc5c(c4)OCO5)cc3)CC2)CC1
8 | 3 | 5 | 13 | 59.5 nM | O=C(COc1ccccc1)N1CCC(N2CCC(Oc3ccc(S(=O)(=O)c4ccc5c(c4)OCO5)cc3)CC2)CC1
19 | 4 | 12 | 1 | 15 nM | O=S(=O)(c1ccc(OC2CCN(C3CCN(S(=O)(=O)Cc4ccccc4)CC3)CC2)cc1)c1ccc2c(c1)OCO2
233 | 21 | 124 | 64 | 0.5 nM | O=C(c1cccc2ncccc12)N1CCC(N2CCC(Oc3ccc(S(=O)(=O)c4ccc5c(c4)OCO5)cc3)CC2)CC1
357 | 28 | 216 | 50 | 0.5 nM | O=C(c1cccc2ccccc12)N1CCC(N2CCC(Oc3ccc(S(=O)(=O)c4ccc5c(c4)OCO5)cc3)CC2)CC1
6 | 2 | 5 | 13 | 17.9 nM | CCOCC(=O)N1CCC(N2CCC(Oc3ccc(S(=O)(=O)c4ccc5c(c4)OCO5)cc3)CC2)CC1
58 | 25 | 46 | 39 | 1.6 nM | CCCS(=O)(=O)N1CCC(N2CCC(Oc3ccc(S(=O)(=O)c4ccc5c(c4)OCO5)cc3)CC2)CC1
59 | 7 | 19 | 10 | 3.2 nM | CC(C)OC(=O)N1CCC(N2CCC(Oc3ccc(S(=O)(=O)c4ccc5c(c4)OCO5)cc3)CC2)CC1
140 | 18 | 117 | 1480 | 1 nM | O=C(c1ccnc2ccccc12)N1CCC(N2CCC(Oc3ccc(S(=O)(=O)c4ccc5c(c4)OCO5)cc3)CC2)CC1
35 | 4 | 50 | 35 | 6.9 nM | CCCCS(=O)(=O)N1CCC(N2CCC(Oc3ccc(S(=O)(=O)c4ccc5c(c4)OCO5)cc3)CC2)CC1
2 | 1 | 8 | 4 | 34.7 nM | O=S(=O)(c1ccc(OC2CCN(C3CCN(S(=O)(=O)c4cccc5ccccc45)CC3)CC2)cc1)c1ccc2c(c1)OCO2

SMILES | Ratio [1] | Ratio [2] | Ratio [3] | Ratio [4] | Ki [5]
O=C(Oc1ccccc1)N1CCC(N2CCC(Oc3ccc(S(=O)(=O)c4ccc5c(c4)OCO5)cc3)CC2)CC1 | 48 | 11 | 61 | 69 | 1.1 nM
